Assay results: ChEMBL document CHEMBL1125728, “Dopamine autoreceptor agonists as potential antipsychotics. 2. (Aminoalkoxy)-4H-1-benzopyran-4-ones” (J Med Chem, 1991)

Columns and labels:
Dopamine receptor [1] = assay: Compound was tested for its inhibitory effect on the binding profile in Dopamine receptor using [3H]N-propylnorapomorphine in rat brain.; type: tissue-based
Outline: (§1)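 Rat brain receptor binding with the stated radioligands. IC50 obtained by nonlinear regression from four to five concentrations. [3H]flupenthixol and [3H]N-propylnorapomorphine values come from four independent determinations each, and the [3H]haloperidol value from two experiments. Remaining ligands were determined once.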

[2] = biological target: T1, Adrenergic receptor alpha-1 (Rattus norvegicus, UniProt P15823+P23944+P43140); assay: Compound was tested for its inhibitory effect on the binding profile in Alpha-1 adrenergic receptor using [3H]prazosin in rat brain.; type: tissue-based; outline: as §1
T1 sequence (P15823 whole entry): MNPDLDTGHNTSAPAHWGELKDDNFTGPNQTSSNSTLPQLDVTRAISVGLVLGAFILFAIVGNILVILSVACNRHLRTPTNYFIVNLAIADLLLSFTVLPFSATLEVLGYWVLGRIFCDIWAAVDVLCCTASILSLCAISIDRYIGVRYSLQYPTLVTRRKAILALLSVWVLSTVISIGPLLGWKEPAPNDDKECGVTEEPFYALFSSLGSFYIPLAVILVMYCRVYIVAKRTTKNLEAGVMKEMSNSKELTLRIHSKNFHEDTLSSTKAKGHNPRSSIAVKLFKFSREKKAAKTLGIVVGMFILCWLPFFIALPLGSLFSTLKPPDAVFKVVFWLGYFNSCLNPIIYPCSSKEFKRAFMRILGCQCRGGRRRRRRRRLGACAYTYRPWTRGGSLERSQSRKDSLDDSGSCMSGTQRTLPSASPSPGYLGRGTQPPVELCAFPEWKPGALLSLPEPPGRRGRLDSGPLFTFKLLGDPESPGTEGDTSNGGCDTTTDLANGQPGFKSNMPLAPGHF
T1 sequence (P23944 whole entry): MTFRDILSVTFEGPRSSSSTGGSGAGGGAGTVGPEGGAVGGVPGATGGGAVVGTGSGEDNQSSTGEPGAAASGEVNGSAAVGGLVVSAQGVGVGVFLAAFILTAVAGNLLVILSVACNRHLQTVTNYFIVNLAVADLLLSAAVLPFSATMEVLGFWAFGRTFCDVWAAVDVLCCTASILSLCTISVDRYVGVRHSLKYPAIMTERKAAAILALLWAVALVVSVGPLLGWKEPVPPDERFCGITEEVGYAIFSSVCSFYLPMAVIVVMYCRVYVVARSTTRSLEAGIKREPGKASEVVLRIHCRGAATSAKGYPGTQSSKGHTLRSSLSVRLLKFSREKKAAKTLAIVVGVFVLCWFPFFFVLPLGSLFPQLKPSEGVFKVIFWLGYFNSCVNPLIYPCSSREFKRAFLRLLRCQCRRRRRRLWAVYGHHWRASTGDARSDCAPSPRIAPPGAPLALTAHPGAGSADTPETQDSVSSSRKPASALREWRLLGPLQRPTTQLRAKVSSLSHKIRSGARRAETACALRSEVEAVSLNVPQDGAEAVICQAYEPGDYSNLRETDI
T1 sequence (P43140 whole entry): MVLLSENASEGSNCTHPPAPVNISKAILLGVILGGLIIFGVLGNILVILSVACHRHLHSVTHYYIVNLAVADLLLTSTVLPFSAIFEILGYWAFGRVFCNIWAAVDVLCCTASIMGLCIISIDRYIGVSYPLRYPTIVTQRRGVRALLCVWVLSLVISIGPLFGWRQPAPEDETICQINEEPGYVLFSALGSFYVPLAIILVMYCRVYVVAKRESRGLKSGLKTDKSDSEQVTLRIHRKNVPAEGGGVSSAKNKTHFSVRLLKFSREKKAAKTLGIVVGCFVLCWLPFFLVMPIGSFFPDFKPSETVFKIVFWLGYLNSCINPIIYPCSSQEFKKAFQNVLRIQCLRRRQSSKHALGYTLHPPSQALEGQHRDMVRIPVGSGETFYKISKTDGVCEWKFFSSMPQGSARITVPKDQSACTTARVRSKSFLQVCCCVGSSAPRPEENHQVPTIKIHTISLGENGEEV

Rattus norvegicus [3] = assay: Percentage of rats showing signs of stereotyped behavior at 17 mg/kg peroral dose and followed 1 hr later by 10 mg/kg sc of SKF-38393 and animals observed for 60 min postdose before being; type: functional
Outline: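 Part 2: oral dose given to naive rats, six per dose, followed 1 h later by SKF 38393 (10 mg/kg sc). Stereotypy (repetitive rearing, head-swaying, sniffing, licking, gnawing lasting ≥5 s) rated over 60 min. Reported as percent of rats affected.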

D(1A) dopamine receptor = D(1A) dopamine receptor (Rattus norvegicus, UniProt P18901); assay: Compound was tested for its inhibitory effect on the binding profile in Dopamine receptor D1 using [3H]flupenthixol in rat brain.; type: tissue-based; outline: as §1
Sequence of D(1A) dopamine receptor (P18901 whole entry): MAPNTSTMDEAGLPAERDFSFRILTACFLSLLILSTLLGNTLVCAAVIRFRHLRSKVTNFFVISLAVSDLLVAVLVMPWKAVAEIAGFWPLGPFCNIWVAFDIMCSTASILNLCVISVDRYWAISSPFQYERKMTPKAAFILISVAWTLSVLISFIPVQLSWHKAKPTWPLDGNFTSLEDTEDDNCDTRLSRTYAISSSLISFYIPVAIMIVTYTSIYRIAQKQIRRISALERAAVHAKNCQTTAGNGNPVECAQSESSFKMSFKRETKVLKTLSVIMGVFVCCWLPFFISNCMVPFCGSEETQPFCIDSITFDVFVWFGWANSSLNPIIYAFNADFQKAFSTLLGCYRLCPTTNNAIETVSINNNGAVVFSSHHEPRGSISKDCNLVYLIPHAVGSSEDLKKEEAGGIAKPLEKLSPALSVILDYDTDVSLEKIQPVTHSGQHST

Rattus norvegicus [4] = assay: Compound tested for its effective dose to inhibit rat locomotor activity after sc administration of the compound.; type: functional
Outline: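 Rats dosed sc, with locomotor activity recorded for 30 min immediately after dosing. ED50 generated from four to five doses using 5–12 animals per dose, reported with ±95% confidence limits.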

[5] = Compound was tested for its inhibition of Sidman avoidance after peroral administration in Squirrel monkeys.; type: functional; settings: po
Outline: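 Sidman avoidance in mature squirrel monkeys, oral dosing. ED50 ± SEM generated from three doses, four animals per dose.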

Dopamine receptor [6] = assay: Compound was tested for inhibitory binding activity against Dopamine receptor in rat striatal membranes using [3H]HAL as the radioligand.; type: cell membranes, Striatum, Membrane
Outline: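 [3H]Haloperidol displacement from rat striatal DA receptors, run in duplicate. IC50 obtained by nonlinear regression from four to five concentrations.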

For `O=c1ccoc2cc(OCCCN3CCN(c4ccccn4)CC3)ccc12`, the IC50 (Dopamine receptor [1]) was 59 nM, the IC50 [2] was 170 nM and the Animals (Rattus norvegicus [3]) was 0%. The IC50 (D(1A) dopamine receptor) was 21700 nM, the ED50 (Rattus norvegicus [4]) was 0.58 mg/kg and the ED50 [5] was 6 mg/kg. For the same compound, the IC50 (Dopamine receptor [6]) was 1000 nM.
